# Rows were chosen to be rich in hits. Some 3% of all compounds tested hit in one or more screens of this group.
# BB579 growth dn: reduces growth of yeast BB579 in restrictive medium. 140,000 tested, 0.51% active. S. cerevisiae BB579 growth, OD615, 48 h. inhibition, % at 10 µM;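 active = inhibition above a set limit, 3 SD over the mean compound inhibition, cut at about 44% in these data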
#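 Test system: DeaD yeast strain BB579 / Buffer or medium: restrictive glucose-based CSMM-D medium / Doses: single 10 µM dose / Schedule: 4 h cell preincubation, 48 h compound exposure, 30 °C humidified / Technique: culture absorbance at 615 nm / Controls: amphotericin B positive control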
# Insulin prom inh: TRM-6 insulin promoter activity inhibition | TRM-6 cells, insulin promoter-eGFP reporter, imaging; reporter expression induced with tamoxifen | inhibition, % at 2 µM | 130,000 tested, 0.9% active;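 active = inhibition above the mean plus 3 SD, with well images judged a real hit on visual review, cut at about 60% in these data, passing the limit was not always enough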
# Yeast lifespan up: extends the lifespan of yeast; S. cerevisiae growth with nicotinamide, OD615; deaD strain in restrictive glucose medium; inhibition of the nicotinamide effect, % at 10 µM; 130,000 tested, 0.68% active;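 active = inhibition above a set limit, placed 3 SD over the median of all compounds, cut at about 26% in these data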;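 also: 0% = nicotinamide-treated wells and 100% = cells grown without nicotinamide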
#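 Test system: DeaD-strain S. cerevisiae / Buffer or medium: restrictive glucose medium / Also added: nicotinamide 1.5 mM / Doses: one concentration, 10 µM, DMSO 0.25% / Schedule: 48 h at 30 °C / Signal: OD615 measurement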
# Insulin prom up: MIN6 insulin promoter up-regulation | MIN6 insulin promoter-GFP reporter, high-content imaging; hits give high values | z-score at 5 µM | 190,000 tested, 0.3% active | AID 1625;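 active = z-score above 3 at 5 µM with at least 500 cells counted in the well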
# RAM inhibit: inhibitors of the yeast RAM network. AID 868. S. cerevisiae dse1pr::URA3 reporter, 5-FOA growth OD615, 2 d; analog-sensitive cbk1-as2 kinase mutant strain. inhibition, % at 50 µM. 190,000 tested, 1.8% active;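 active = inhibition above a set limit, 3 SD over mean compound inhibition, cut at about 8.4% in these data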;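 also: 0% = DMSO-only wells with no growth and 100% = 10 µM 1-NA-PP1 full growth; inhibition rescues growth on 5-FOA so higher OD means more RAM inhibition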
# The depositor's hits bear a star; . = no result given.
SMILES,BB579 growth dn,Insulin prom inh,Yeast lifespan up,Insulin prom up,RAM inhibit
C[C@H](NC(=O)c1nc[nH]c1C(=O)N[C@@H](Cc1ccccc1)C(=O)OCc1ccccc1)c1ccccc1,.,.,.,-0.4,8.6*
C#CCSc1nc(Cc2ccc(Cl)cc2)nc2ccccc12,-43.5,-120.7,1.1,-0.57,8.6*
O=C(NC(=S)NN1CCCCC1c1cccnc1)c1ccc(Cl)cc1Cl (stereo not given),.,.,.,-0.68,.
CCOC(=O)C1CCCN(c2oc(-c3ccc(OC)cc3)nc2C#N)C1 (stereo not given),.,44.4,.,0.14,8.8*
CCc1nnc(NC(=O)CSc2nnc(C)n2-c2ccc(C)cc2)s1,-1.9,-364.3,-4.2,0.67,0.1
CCCNC(=O)OCc1cccnc1Sc1ccc(C)cc1,.,-63.6,.,-0.35,-0.4
O=C(NCc1cccnc1)c1ccc([N+](=O)[O-])o1,.,-35.7,.,.,3.1
CCOc1ccc(NS(=O)(=O)c2ccc3[nH]cc(C(=O)NCC4CCCO4)c(=O)c3c2)cc1 (stereo not given),-37.6,.,-15.2,.,9.3*
Cc1cccc(Cc2cnc(NC(=O)c3ccc(C)o3)s2)c1,-20.0,25.0,-20.6,-0.91,8.8*
Cc1cc(C(=O)CSc2ccc(F)cc2)cc(C)c1OC(=S)N(C)C,-54.0,18.8,-5.7,.,8.8*
O=C(N[C@@H](Cc1ccccc1)C(=O)OCc1ccccc1)c1nc[nH]c1C(=O)NC(c1ccccc1)c1ccccc1,.,.,.,-0.52,4.8
O=C(Nc1cccc(S(=O)(=O)NC2=NCCC2)c1)c1cc(-c2ccccn2)nc2ccccc12,.,.,.,0.76,.
Fc1ccc(C2CC(c3ccco3)=NN2c2ccccc2)cc1 (stereo not given),-19.8,.,-16.3,3.51*,6.9
COc1ccc(NC(=O)COC(=O)c2ccc(O)cc2)c([N+](=O)[O-])c1,.,.,.,-0.49,5.2
O=C(CSc1cc(Cl)ccc1Cl)NCC(=O)Nc1ccc(F)c(F)c1F,-66.2,-53.3,6.3,-0.66,9.4*
Cn1c(-c2ccccc2)cc(=O)c2ccccc21,-9.2,24.7,-14.9,0.21,0.0
CCOC(=O)Cn1c(=NC(=O)c2nc3ccccc3s2)sc2cc(S(N)(=O)=O)ccc21,-39.6,-12.0,6.2,-0.04,10.3*
Oc1cccc(/C=N/NC(=S)Nc2cccnc2)c1O,53.0*,-43.2,-0.8,-2.03,-0.5
COc1ccc(-c2nc(C#N)c(N3CCC(C(N)=O)CC3)o2)cc1OC,-5.9,75.0*,-19.4,-0.5,1.6
CCOC(=O)c1cc2sccc2n1CCCN1C(=O)c2ccccc2C1=O,-36.3,.,-1.5,.,9.0*
N#CC(c1ccccc1)c1ccc(C(=O)c2ccc(F)cc2)cc1 (stereo not given),-86.3,-3.2,-8.2,-1.08,6.5
CC1CCc2c(sc3nn[nH]c(=O)c23)C1 (stereo not given),-36.3,20.0,-7.4,4.24*,2.9
Cc1ccc(NC(=O)CCC(=O)OCCCC(F)(F)C(F)(F)F)cc1,-17.8,19.4,-7.2,0.17,-0.2
COc1ccc(C(=O)Nn2cnnc2)cc1OC,.,.,.,4.36*,.
CCCSc1nc(N)cc(=O)[nH]1,-28.2,.,33.8*,.,0.8
SMILES,BB579 growth dn,Insulin prom inh,Yeast lifespan up,Insulin prom up,RAM inhibit
Cc1snc(S(=O)(=O)/C(C#N)=N/Nc2ccc(C(F)(F)F)cc2)c1C#N,0.6,71.4*,-15.4,-0.12,1.6
Oc1c(CN2CCc3ccccc3C2)cc(Cl)c2cccnc12,98.7*,.,-14.8,0.85,-1.7
O=C(O)c1cn(-c2ccccc2)c(=O)c2ccccc12,-14.6,70.0*,2.7,.,0.5
CC1(CCc2ccccc2)NC(=S)N(c2ccccc2)N1 (stereo not given),95.9*,3.7,-8.0,1.38,0.1
Cc1ccc2[nH]c(=O)c(CN(Cc3cccs3)Cc3nnnn3Cc3ccccc3)cc2c1,-38.1,6.5,-2.6,-1.11,1.1
O=C1OC(C(=O)NCc2ccccc2)Cc2ccccc21 (stereo not given),.,.,.,-0.61,0.5
Cc1ccc(S(=O)(=O)Nc2ccc(SC(F)F)cc2)c(C)c1,61.1*,17.9,-3.4,.,5.0
COc1ccc(/C(C)=N/NC(=O)c2ccc(CSc3cccc4cccnc34)cc2)cc1OC,71.2*,-33.3,-24.8,0.06,-1.1
COc1ccc(NC(=O)Nc2ccccc2F)cc1Cl,.,.,.,-1.61,2.0
O=C(COc1ccc(Br)cc1)N/N=C1\SCC(=O)N1c1ccc(F)cc1,-6.0,92.9*,2.6,0.1,3.1
COc1cccc(NC(=O)N2CCN(c3nnnn3-c3ccccc3)CC2)c1,.,.,.,3.09*,-0.8
CCOc1cc(CNn2cnnc2SCC(=O)NC(C)(C)C)ccc1OCC(=O)NC(C)(C)C,.,-20.0,.,0.1,0.9
O=C(NCCOc1ccc(F)cc1)c1ccccc1SCc1ccccc1,-34.1,-18.4,7.4,.,9.5*
O=C1C(Nc2ccc(O)cc2)=C/C(=N/S(=O)(=O)c2cccs2)c2ccccc21,.,.,.,-4.36,11.2*

# Source: PubChem
